# From ChEMBL document CHEMBL5329191, “Optimization of the 2-arylquinazoline-4(3H)one scaffold for a selective and potent antitrypanosomal agent: modulation of the mechanism of action through chemical functionalization” (RSC Med Chem, 2023)
# The source made the active and inactive calls. The calls are words filed in the database; no cut-off is given here.
# Assays:
# Leishmania infantum [1] = test: Antileishmanial activity against Leishmania infantum promastigotes; type: functional, organism-based
# Trypanosoma cruzi [2] = test: Antitrypanosomal activity against of Trypanosoma cruzi epimastigotes; type: functional, organism-based
# [3] = Solubility of the compound by UV-Vis spectroscopy; type: physicochemical
# Outline: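 Solubility in μM was determined by UV-Vis spectroscopy.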
# Leishmania infantum [4] = test: Antileishmanial activity against Leishmania infantum promastigotes assessed as increase in IC50 in presence of FA; type: functional
# [5] = Selectivity index, ratio of CC50 for mouse J774.1 cells to IC50 for Leishmania infantum promastigotes; type: toxicity; details: read-out: Ratio CC50/IC50
# Outline: (§1)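 Cytotoxicity (CC50) was measured on murine J774.1A macrophages. Selectivity index is CC50 divided by parasite IC50 (promastigote, epimastigote or axenic amastigote). Values are the mean of three independent experiments.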
# Trypanosoma cruzi [6] = test: Antitrypanosomal activity against of Trypanosoma cruzi epimastigotes in presence of FA; type: functional, organism-based
# Leishmania infantum [7] = test: Induction of ROS production in Leishmania infantum promastigotes in presence of Fe3+; type: functional, organism-based
# Outline: (§2)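 Oxidative stress in parasite cultures was read fluorometrically with the 2,7-dichlorodihydrofluorescein diacetate (DCFH-DA) probe against a negative-control culture, and was also run with metal cations present.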
# Trypanosoma cruzi [8] = test: Induction of ROS production in Trypanosoma cruzi epimastigotes in presence of Cu2+; type: functional, organism-based; outline: as §2
# Trypanosoma cruzi [9] = test: Induction of ROS production in Trypanosoma cruzi epimastigotes in presence of Zn2+; type: functional, organism-based; outline: as §2
# Leishmania infantum [10] = test: Antileishmanial activity against Leishmania infantum promastigotes assessed as decrease in IC50 in presence of iron(III); type: functional, organism-based
# Outline: (§3)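 Parasite proliferation was run in the presence of copper(II), iron(III) or zinc(II) salts, each at 1 μM.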
# Leishmania infantum [11] = test: Antileishmanial activity against Leishmania infantum promastigotes assessed as decrease in IC50 in presence of copper(II); type: functional, organism-based; outline: as §3
# Trypanosoma cruzi [12] = test: […] activity against Trypanosoma cruzi epimastigotes assessed as change in parasites in presence of copper(II); type: functional, organism-based; outline: as §3
# [13] = Mutagenicity in Salmonella typhimurium TA98 assessed as number of revertant colonies at 100 uM by Ames test (reference value: 4); type: toxicity; details: salmonella enterica subsp. enterica […]
# Outline: (§4)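 Ames reverse-mutation assay in Salmonella typhimurium TA 98. Revertant colonies were counted at five escalating dose levels alongside a zero-dose (spontaneous revertant) negative control and a 4-nitro-o-phenylenediamine positive control. A compound was called mutagenic when revertants exceeded twice the negative control at two consecutive dose levels.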
# [14] = Selectivity index, ratio of CC50 for mouse J774.1 cells to IC50 for Trypanosoma cruzi epimastigotes; type: toxicity; details: read-out: Ratio CC50/IC50; outline: as §1
# [15] = Mutagenicity in Salmonella typhimurium TA98 assessed as number of revertant colonies at 1000 uM by Ames test (reference value: 4); type: toxicity; details: salmonella enterica subsp. enterica […]; outline: as §4
# [16] = Selectivity index, ratio of CC50 for mouse J774.1 cells to IC50 for Leishmania infantum amastigotes; type: toxicity; details: read-out: Ratio CC50/IC50; outline: as §1
# Leishmania infantum [17] = test: Induction of ROS production in Leishmania infantum promastigotes in presence of Cu2+; type: functional, organism-based; outline: as §2
# [18] = Mutagenicity in Salmonella typhimurium TA98 assessed as number of revertant colonies at 3000 uM by Ames test (reference value: 4); type: toxicity; details: salmonella enterica subsp. enterica […]; outline: as §4
# [19] = Mutagenicity in Salmonella typhimurium TA98 assessed as number of revertant colonies at 9000 uM by Ames test (reference value: 4); type: toxicity; details: salmonella enterica subsp. enterica […]; outline: as §4
# Leishmania infantum [20] = test: Antileishmanial activity against Leishmania infantum promastigotes assessed as decrease in IC50 in presence of zinc(II); type: functional, organism-based; outline: as §3
# Trypanosoma cruzi [21] = test: Induction of ROS production in Trypanosoma cruzi epimastigotes in presence of Fe3+; type: functional, organism-based; outline: as §2
# [22] = Mutagenicity in Salmonella typhimurium TA98 assessed as number of revertant colonies at 300 uM by Ames test (reference value: 4); type: toxicity; details: salmonella enterica subsp. enterica […]; outline: as §4
# [23] = Cytotoxicity against mouse J774.1 cells; type: toxicity, cell-based; outline: as §1
# Trypanosoma cruzi [24] = test: […] activity against Trypanosoma cruzi epimastigotes assessed as change in parasites in presence of iron(III); type: functional, organism-based; outline: as §3
# Trypanosoma cruzi [25] = test: Antitrypanosomal activity against of Trypanosoma cruzi epimastigotes assessed as increase in IC50 in presence of FA; type: functional
# Leishmania infantum [26] = test: Induction of ROS production in Leishmania infantum promastigotes in presence of Zn2+; type: functional, organism-based; outline: as §2
# Trypanosoma cruzi [27] = test: […] activity against Trypanosoma cruzi epimastigotes assessed as change in parasites in presence of zinc(II); type: functional, organism-based; outline: as §3
# Leishmania infantum [28] = test: Antileishmanial activity against Leishmania infantum axenic amastigotes; type: functional, organism-based
# Trypanosoma cruzi [29] = test: Induction of NO production in Trypanosoma cruzi epimastigotes by Griess method; type: functional, organism-based
# Outline: (§5)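 NO production in parasite cultures was measured at three test concentrations, either 25, 50 and 100 μM or 1, 5 and 10 μM depending on the compound.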
# Leishmania infantum [30] = test: Induction of NO production in Leishmania infantum promastigotes by Griess method; type: functional, organism-based; outline: as §5
# Trypanosoma cruzi [31] = test: Induction of NO production in Trypanosoma cruzi epimastigotes at highest concentration by Griess method; type: functional; outline: as §5
# [32] = Mutagenicity in Salmonella typhimurium TA98 assessed as number of revertant colonies at 7500 uM by Ames test (reference value: 4); type: toxicity; details: salmonella enterica subsp. enterica […]; outline: as §4
# Leishmania infantum [33] = test: Induction of ROS production in Leishmania infantum promastigotes by DCFH-DA staining based flow cytometry analysis; type: functional, organism-based; outline: as §2
# Leishmania infantum [34] = test: Induction of NO production in Leishmania infantum promastigotes at highest concentration by Griess method; type: functional; outline: as §5
# [35] = Mutagenicity in Salmonella typhimurium TA98 assessed as number of revertant colonies at 90 uM by Ames test (reference value: 4); type: toxicity; details: salmonella enterica subsp. enterica […]; outline: as §4
# Trypanosoma cruzi [36] = test: Induction of ROS production in Trypanosoma cruzi epimastigotes by DCFH-DA staining based flow cytometry analysis; type: functional, organism-based; outline: as §2
# [37] = Mutagenicity in Salmonella typhimurium TA98 assessed as number of revertant colonies at 830 uM by Ames test (reference value: 4); type: toxicity; details: salmonella enterica subsp. enterica […]; outline: as §4
# [38] = Mutagenicity in Salmonella typhimurium TA98 assessed as number of revertant colonies at 2500 uM by Ames test (reference value: 4); type: toxicity; details: salmonella enterica subsp. enterica […]; outline: as §4
# [39] = Mutagenicity in Salmonella typhimurium TA98 assessed as number of revertant colonies at 270 uM by Ames test (reference value: 4); type: toxicity; details: salmonella enterica subsp. enterica […]; outline: as §4
# [40] = Mutagenicity in Salmonella typhimurium TA98 assessed as number of revertant colonies at 20 uM by Ames test (reference value: 4); type: toxicity; details: salmonella enterica subsp. enterica […]; outline: as §4
# Leishmania infantum [41] = test: Antileishmanial activity against Leishmania infantum promastigotes in presence of FA; type: functional, organism-based
smiles,measurement,setting,value
O=[N+]([O-])c1ccc(/C=N/N=c2\[nH]c(-c3cccc(Br)c3)nc3ccccc23)o1,IC50,Leishmania infantum [1],> 25 µM
same,IC50,Trypanosoma cruzi [2],> 25 µM
same,solubility,[3],5.67 µM
O=[N+]([O-])c1ccc(/C=N/N=c2\[nH]c(-c3ccc(F)cc3)nc3ccccc23)o1,Activity,Leishmania infantum [4],31%
same,selectivity ratio,[5],15.1
same,IC50,Leishmania infantum [1],4.56 µM
same,IC50,Trypanosoma cruzi [6],6.54 µM
same,Activity,Leishmania infantum [7],Active
same,Activity,Trypanosoma cruzi [8],Active
same,Activity,Trypanosoma cruzi [9],Active
same,Activity,Leishmania infantum [10],Active
same,IC50,Trypanosoma cruzi [2],4.08 µM
same,Activity,Leishmania infantum [11],Active
same,Activity,Trypanosoma cruzi [12],inactive
same,Activity,[13],2
same,selectivity ratio,[14],16.8
same,Activity,[15],3.5
same,selectivity ratio,[16],19.6
same,Activity,Leishmania infantum [17],Active
same,Activity,[18],3
same,Activity,[19],3
same,Activity,Leishmania infantum [20],Active
same,Activity,Trypanosoma cruzi [21],Active
same,Activity,[22],2.5
same,CC50,[23],69.1 µM
same,Activity,Trypanosoma cruzi [24],inactive
same,solubility,[3],5.11 µM
same,Activity,Trypanosoma cruzi [25],38%
same,Activity,Leishmania infantum [26],Active
same,Activity,Trypanosoma cruzi [27],inactive
same,IC50,Leishmania infantum [28],3.52 µM
O=c1[nH]c(-c2cccc(Br)c2)nc2ccccc12,IC50,Leishmania infantum [1],> 25 µM
same,IC50,Trypanosoma cruzi [2],> 25 µM
Cc1ccc(-c2nc(NN)c3ccccc3n2)cc1,IC50,Leishmania infantum [1],1.2 µM
same,IC50,Trypanosoma cruzi [2],18 µM
O=[N+]([O-])c1ccc(/C=N/N=c2\[nH]c(-c3ccc(Cl)cc3)nc3ccccc23)o1,IC50,Leishmania infantum [1],> 25 µM
same,IC50,Trypanosoma cruzi [2],> 25 µM
same,solubility,[3],3.21 µM
O=[N+]([O-])c1ccc(/C=N/N=c2\[nH]c(-c3cccc(Cl)c3)nc3ccccc23)o1,selectivity ratio,[5],54
same,IC50,Leishmania infantum [1],0.77 µM
same,Activity,Trypanosoma cruzi [29],Dose-Dependent Effect
same,Activity,Leishmania infantum [7],Active
same,Activity,Leishmania infantum [30],Dose-Dependent Effect
same,Activity,Trypanosoma cruzi [8],Active
same,Activity,Trypanosoma cruzi [9],Active
same,Activity,Leishmania infantum [10],Active
same,Activity,Trypanosoma cruzi [31],1 µM
same,IC50,Trypanosoma cruzi [2],0.77 µM
same,Activity,Leishmania infantum [11],Active
same,Activity,Trypanosoma cruzi [12],inactive
same,selectivity ratio,[14],60.2
same,Activity,[32],9.5
same,selectivity ratio,[16],46.7
same,Activity,Leishmania infantum [17],Active
same,Activity,Leishmania infantum [33],Active
same,Activity,Leishmania infantum [34],2 µM
same,Activity,Leishmania infantum [20],Active
same,Activity,[35],3
same,Activity,Trypanosoma cruzi [21],Active
same,Activity,Trypanosoma cruzi [36],Active
same,CC50,[23],41.6 µM
same,Activity,Trypanosoma cruzi [24],inactive
same,solubility,[3],7.11 µM
same,Activity,[37],9.5
same,Activity,Leishmania infantum [26],Active
same,Activity,[38],10.5
same,Activity,[39],10
same,Activity,Trypanosoma cruzi [27],inactive
same,IC50,Leishmania infantum [28],0.89 µM
CC1CS(=O)(=O)CCN1/N=C/c1ccc([N+](=O)[O-])o1 (stereo not drawn) [NIFURTIMOX],selectivity ratio,[14],36.3
CCCCCCCCCCCCCCCCOP(=O)([O-])OCC[N+](C)(C)C [MILTEFOSINE],selectivity ratio,[5],8.9
same,IC50,Leishmania infantum [1],10.1 µM
same,selectivity ratio,[16],10.1
same,CC50,[23],89.2 µM
same,IC50,Leishmania infantum [28],8.69 µM
Fc1ccc(-c2nc3ccccc3/c(=N/N=C/c3ccco3)[nH]2)cc1,Activity,Leishmania infantum [4],41%
same,selectivity ratio,[5],13.1
same,IC50,Leishmania infantum [1],9.07 µM
same,IC50,Trypanosoma cruzi [6],33.1 µM
same,Activity,Trypanosoma cruzi [29],inactive
same,Activity,Leishmania infantum [30],inactive
same,IC50,Trypanosoma cruzi [2],9.07 µM
same,selectivity ratio,[14],5.7
same,selectivity ratio,[16],10.7
same,Activity,Leishmania infantum [33],inactive
same,Activity,Trypanosoma cruzi [36],inactive
same,CC50,[23],119 µM
same,solubility,[3],7.87 µM
same,Activity,Trypanosoma cruzi [25],37%
same,IC50,Leishmania infantum [28],11.1 µM
Nc1ccc([N+](=O)[O-])cc1N,Activity,[40],365
O=c1[nH]c(-c2ccc(Cl)cc2)nc2ccccc12,Activity,Leishmania infantum [4],27%
same,IC50,Leishmania infantum [1],4.88 µM
same,IC50,Trypanosoma cruzi [6],24.2 µM
same,Activity,Trypanosoma cruzi [29],inactive
same,Activity,Leishmania infantum [30],inactive
same,IC50,Trypanosoma cruzi [2],18.1 µM
same,Activity,Leishmania infantum [33],inactive
same,IC50,Leishmania infantum [41],6.22 µM
same,Activity,Trypanosoma cruzi [36],inactive
same,Activity,Trypanosoma cruzi [25],34%
Cc1ccc(-c2nc3ccccc3c(=O)[nH]2)cc1,IC50,Leishmania infantum [1],5.23 µM
same,IC50,Trypanosoma cruzi [2],> 25 µM
